Results published in paper PMC9520214 (Heliyon, 2022).
“And” between values parts separate entries of the source, which are not always exact repeats. Equal entries are not always repeated. Where two headings read alike, the source gives them in different places.

How the values were obtained:
Format in all cases: biochemical
hCA II = hCA II (Homo sapiens, UniProt P00918); assay: hCA II esterase activity inhibition assay
In short: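 hCA II purified from expired human erythrocytes by Sepharose-4B-L-tyrosine-sulfanilamide affinity chromatography; purity checked by SDS-PAGE; protein quantified against a bovine serum albumin standard. Esterase activity followed spectrophotometrically as p-nitrophenylacetate hydrolysis to p-nitrophenolate, absorbance change at 348 nm over 3 min at 25 °C. Inhibitor and substrate concentrations varied; IC50 and Ki derived, inhibition type from Lineweaver-Burk plots.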

hCA I = hCA I (Homo sapiens, UniProt P00915); assay: hCA I esterase activity inhibition assay; details: for fold increase of hCA I inhibition relative to complex 2: ratio of Ki values, versus complex 2
AChE = AChE (Electrophorus electricus, UniProt O42275); assay: biochemical
[1] = read-out: Ki hCA II, Lineweaver-Burk, hCA II from human erythrocytes
[2] = read-out: Ki hCA I, Lineweaver-Burk, hCA I from human erythrocytes

Chain of hCA I (P00915 whole entry): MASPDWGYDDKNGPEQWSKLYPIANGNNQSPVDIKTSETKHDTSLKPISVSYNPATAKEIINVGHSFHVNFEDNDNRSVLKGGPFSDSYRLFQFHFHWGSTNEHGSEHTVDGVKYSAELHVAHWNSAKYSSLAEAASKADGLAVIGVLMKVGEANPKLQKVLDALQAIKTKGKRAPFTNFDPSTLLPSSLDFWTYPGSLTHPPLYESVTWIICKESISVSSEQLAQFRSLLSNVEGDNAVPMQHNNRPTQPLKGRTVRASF
Chain of AChE (O42275 24-633): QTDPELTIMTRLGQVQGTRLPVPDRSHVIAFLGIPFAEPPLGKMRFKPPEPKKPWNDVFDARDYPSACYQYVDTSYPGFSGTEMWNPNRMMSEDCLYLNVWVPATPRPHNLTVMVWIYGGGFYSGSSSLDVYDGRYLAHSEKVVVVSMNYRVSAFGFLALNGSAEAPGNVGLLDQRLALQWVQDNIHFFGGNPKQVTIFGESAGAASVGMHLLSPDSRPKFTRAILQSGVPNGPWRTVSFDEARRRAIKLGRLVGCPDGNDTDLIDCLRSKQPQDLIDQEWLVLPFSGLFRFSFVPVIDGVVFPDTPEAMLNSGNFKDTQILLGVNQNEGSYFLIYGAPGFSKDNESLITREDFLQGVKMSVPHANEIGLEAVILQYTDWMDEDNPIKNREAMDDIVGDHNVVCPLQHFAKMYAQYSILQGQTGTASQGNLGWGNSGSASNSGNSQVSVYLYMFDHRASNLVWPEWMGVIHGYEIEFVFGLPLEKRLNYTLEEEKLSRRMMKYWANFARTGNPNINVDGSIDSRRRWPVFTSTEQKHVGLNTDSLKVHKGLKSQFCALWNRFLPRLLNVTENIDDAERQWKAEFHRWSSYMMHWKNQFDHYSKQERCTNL

Compound | Ki (hCA II; [1]) | fold increase of hCA I inhibition relative to complex 2 (hCA I) | Ki (hCA I; [2]) | other results
c1ccc(Cn2c[n+](Cc3ccccc3)c3ccccc32)cc1 [Compound 1, 1,3-dibenzylbenzimidazolium chloride] | – | – | – | IC50 (hCA II): 69.3 nM; Ki (hCA II): 49.3 ± 6.5 nM; IC50 (hCA I): 116 nM; Ki (hCA I): 68.5 ± 11.5 nM; IC50 (AChE): 86.6 nM; Ki (AChE): 64 nM and 64.1 nM
dibromo[1,3-dibenzylbenzimidazol-2-ylidene]-2-aminopyridinepalladium(II) [Complex 4] | 19.7 ± 1.9 nM | 2.83 fold | 18.1 ± 3 nM | –
dibromo[1,3-dibenzylbenzimidazol-2-ylidene]-3-chloropyridinepalladium(II) [Complex 3] | 7.7 ± 0.6 nM | 2.83 fold | 10 ± 1.4 nM | –
dibromo[1,3-dibenzylbenzimidazol-2-ylidene]morpholinepalladium(II) [Complex 6] | 12 nM and 12.1 nM | – | 16.9 ± 0.3 nM | –
dibromo[1,3-dibenzylbenzimidazol-2-ylidene]pyridinepalladium(II) [Complex 2] | 8.3 ± 1.8 nM | – | 28.4 ± 1.2 nM | fold more effective AChE inhibition than donepezil (AChE): 1.49 fold; fold more effective AChE inhibition than tacrine (AChE): 1.76 fold
dibromo[1,3-dibenzylbenzimidazol-2-ylidene]triphenylphosphine palladium(II) [Complex 5] | 15 nM and 15.3 nM | – | 40.3 ± 2 nM | Ki (AChE; read-out: Ki AChE, Lineweaver-Burk, AChE from Electrophorus electricus): 23.1 ± 2.6 nM
